Activity calls are given as the source filed them.

Broadly, the Emax is the size of the effect at its maximum, as opposed to the concentration needed.

The target in data set [1] is T1, 5-hydroxytryptamine receptor 2C (Homo sapiens) (UniProt P28335).
T1 sequence (whole entry): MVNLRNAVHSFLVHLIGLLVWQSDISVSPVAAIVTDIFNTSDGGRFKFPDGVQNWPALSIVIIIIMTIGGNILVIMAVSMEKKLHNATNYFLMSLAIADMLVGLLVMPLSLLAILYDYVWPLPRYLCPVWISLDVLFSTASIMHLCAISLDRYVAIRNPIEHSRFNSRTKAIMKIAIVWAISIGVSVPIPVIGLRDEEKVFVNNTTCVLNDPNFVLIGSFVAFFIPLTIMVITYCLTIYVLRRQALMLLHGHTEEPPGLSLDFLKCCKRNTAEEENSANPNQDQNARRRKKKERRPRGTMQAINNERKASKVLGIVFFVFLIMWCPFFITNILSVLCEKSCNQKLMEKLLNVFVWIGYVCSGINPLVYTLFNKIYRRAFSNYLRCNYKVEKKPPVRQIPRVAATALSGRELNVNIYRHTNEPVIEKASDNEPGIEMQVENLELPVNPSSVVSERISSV
The experiment in a line: Agonist activity at recombinant human 5HT2C-INI receptor expressed in Flp-In-293 cells assessed as calcium flux by FLIPR assay relative to 5-HT. The format is functional, cell-based.

The target in data set [2] is T2, 5-hydroxytryptamine receptor 2B (Homo sapiens, UniProt P41595). The experiment in a line: Agonist activity at recombinant human 5HT2B receptor expressed in Flp-In-293 cells assessed as calcium flux by FLIPR assay relative to 5-HT. It counts as functional, cell-based. On the technique in general: Calcium flux is commonly read through the fluorescence of an indicator in the cells.
T2 sequence (P41595 whole entry): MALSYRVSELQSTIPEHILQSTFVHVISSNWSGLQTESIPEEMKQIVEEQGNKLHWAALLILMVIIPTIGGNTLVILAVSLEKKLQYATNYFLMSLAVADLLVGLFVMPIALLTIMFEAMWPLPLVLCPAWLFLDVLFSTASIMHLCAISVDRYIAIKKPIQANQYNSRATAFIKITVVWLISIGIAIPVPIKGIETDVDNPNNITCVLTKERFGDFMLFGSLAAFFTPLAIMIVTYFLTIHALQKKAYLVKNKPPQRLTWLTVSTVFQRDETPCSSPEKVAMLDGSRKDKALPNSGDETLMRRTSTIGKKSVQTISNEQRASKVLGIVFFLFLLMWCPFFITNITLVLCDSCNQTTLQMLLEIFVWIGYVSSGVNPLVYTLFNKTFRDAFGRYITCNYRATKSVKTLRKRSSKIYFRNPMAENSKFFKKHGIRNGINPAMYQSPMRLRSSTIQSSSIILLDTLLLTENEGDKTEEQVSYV

The species named for data set [3] is Homo sapiens. In words: Selectivity ratio of EC50 for recombinant human 5HT2B receptor to EC50 for recombinant human 5HT2C-INI receptor. Put shortly: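 Calcium flux measured by FLIPR in Flp-In-293 cells stably expressing human 5-HT2B or 5-HT2C-INI receptors.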
Data set [4] deals with Serotonin 2 receptors; 5-HT2a & 5-HT2c (Homo sapiens) (UniProt P28223+P28335). In words: Selectivity ratio of EC50 for recombinant human 5HT2A receptor to EC50 for recombinant human 5HT2C-INI receptor.
Sequence of Serotonin 2 receptors; 5-HT2a & 5-HT2c (Homo sapiens) (P28223 whole entry, looked up, one chain of several): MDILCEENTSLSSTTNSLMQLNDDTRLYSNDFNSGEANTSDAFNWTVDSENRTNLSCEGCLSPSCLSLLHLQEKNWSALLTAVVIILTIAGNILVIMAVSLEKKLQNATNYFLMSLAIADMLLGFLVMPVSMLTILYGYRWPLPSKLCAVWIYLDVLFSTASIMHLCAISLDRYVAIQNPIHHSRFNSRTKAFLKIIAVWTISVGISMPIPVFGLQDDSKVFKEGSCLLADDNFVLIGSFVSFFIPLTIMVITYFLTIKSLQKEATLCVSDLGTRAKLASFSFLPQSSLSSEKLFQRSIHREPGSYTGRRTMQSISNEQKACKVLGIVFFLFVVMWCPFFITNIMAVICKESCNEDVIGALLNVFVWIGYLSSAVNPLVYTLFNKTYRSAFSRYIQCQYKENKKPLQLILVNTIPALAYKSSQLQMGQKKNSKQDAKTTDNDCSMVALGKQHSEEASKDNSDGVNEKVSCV
The target in data set [5] is T3, 5-hydroxytryptamine receptor 2A (Homo sapiens, UniProt P28223). In words: Agonist activity at human 5HT2A receptor expressed in Flp-In-293 cells assessed as calcium flux by FLIPR assay relative to 5-HT. It counts as functional, cell-based.
T3 sequence (P28223 whole entry): as the sequence (P28223 whole entry, looked up, one chain of several) above
Data set [6] has as its system Mus musculus. In words: Restoration of AMPH-disrupted 4 to 12 dB prepulse inhibition in C57BL/6J mouse at 0.5 to 1 mg/kg, ip administered for 10 mins followed by AMPH challenge. It counts as functional, organism-based. Put shortly:
(§1)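 Adult male C57BL/6 mice, n = 8–11/group, given vehicle or 0.5–4 mg/kg, then vehicle or 3 mg/kg amphetamine 10 min later. After 10 min acclimation in a startle chamber, 42 trials were run: 18 pulse-only (120 dB), 18 prepulse-pulse (4, 8, 12 dB prepulses) and 6 null. Peak startle (arbitrary units) was taken within 65 ms of pulse onset.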

Data set [7] concerns Mus musculus. In words: Increase in AMPH-disrupted 4 to 12 dB prepulse inhibition in C57BL/6J mouse at 4 mg/kg, ip administered for 10 mins followed by AMPH challenge. The format is functional, organism-based. In short, it runs like this: as §1
Data set [8] deals with Mus musculus. The experiment in a line: Cognitive enhancing effect in NR1-KD mouse hypoglutamatergic model of schizophrenia at 0.5 to 1 mg/kg, ip administered for 30 mins measured for 3 days by novel object recognition memory test. It counts as functional, organism-based. Put shortly: (§2)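 Three daily 5-min trials: empty-chamber acclimation, two identical objects, then 24 h later one familiar plus one novel object (long-term memory). Sessions video-recorded; time spent investigating objects scored at training and testing.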

Data set [9] deals with Mus musculus. In words: Effect on 120 dB acoustic stimulus-induced pulse-only response in C57BL/6J mouse at 4 mg/kg, ip administered for 10 mins followed by AMPH challenge. The format is functional, organism-based. Put shortly:
as §1

Data set [10] deals with Mus musculus. The experiment in a line: Suppression of AMPH-stimulated hyperlocomotion in C57BL/6J mouse assessed as reduction in distance travelled in open field at 5 to 30 mg/kg, ip administered for 15 mins followed by AMPH challenge measured after 105 mins. It counts as functional, organism-based. In short, it runs like this:
(§3)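 Mice, n = 7–10/treatment, injected with vehicle or 2–30 mg/kg and placed in an open field monitored by infrared beams. After 15 min baseline, they were given vehicle or 3 mg/kg d-amphetamine and recorded for a further 105 min. Distance travelled was taken in 5-min bins or as a cumulative value over 15 min baseline plus 75 min post-amphetamine.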

In data set [11] the test system is Mus musculus. The experiment in a line: Cognitive enhancing effect in NR1-KD mouse hypoglutamatergic model of schizophrenia assessed as reduction in duration of object exploration during testing at 0.5 to 1 mg/kg, ip administered for 30 mins measured for 3 days relative to wild type mouse. It counts as functional, organism-based. In short, it runs like this: as §2

Data set [12] deals with Mus musculus. In words: Effect on 120 dB acoustic stimulus-induced pulse-only response in C57BL/6J mouse at 4 mg/kg, ip administered for 10 mins. The format is functional, organism-based. In short, it runs like this: as §1
Data set [13] relates to Mus musculus. The experiment in a line: Cognitive enhancing effect in NR1-KD mouse hypoglutamatergic model of schizophrenia assessed as reduction in duration of object exploration during training at 0.5 to 1 mg/kg, ip administered for 30 mins measured for 3 days relative to wild type mouse. It counts as functional, organism-based. Put shortly:
as §2

In data set [14] the test system is Mus musculus. The experiment in a line: Suppression of AMPH-stimulated hyperlocomotion in C57BL/6J mouse assessed as reduction in distance travelled in open field at 2 mg/kg, ip administered for 15 mins followed by AMPH challenge measured after 105 mins. The format is functional, organism-based. Put shortly:
as §3

The subject of data set [15] is Mus musculus. In words: Attenuation of novel object recognition memory in wild type mouse assessed as decrease in preference for novel object at 1 mg/kg, ip administered for 30 mins measured for 3 days. It counts as functional, organism-based. In short, it runs like this:
as §2

Data set [16] concerns Mus musculus. The experiment in a line: Reduction in 120 dB acoustic stimulus-induced pulse-only response in C57BL/6J mouse at 0.5 to 2 mg/kg dose followed by AMPH challenge. It counts as functional, organism-based. In short, it runs like this: as §1
Data set [17] relates to Mus musculus. The experiment in a line: Increase in AMPH-disrupted 4 to 12 dB prepulse inhibition in C57BL/6J mouse at 2 mg/kg administered for 10 mins followed by AMPH challenge. The format is functional, organism-based. Put shortly:
as §1

Data set [18] concerns the target T4, 5-hydroxytryptamine receptor 2C (Homo sapiens, UniProt P28335).
T4 sequence (P28335 whole entry): T1 sequence (whole entry)
The experiment in a line: Agonist activity at recombinant human 5HT2C-INI receptor expressed in Flp-In-293 cells assessed as calcium flux by FLIPR assay. The format is functional, cell-based.

Data set [19] concerns the target T3, 5-hydroxytryptamine receptor 2A.
Data set [20] has as its target T2, 5-hydroxytryptamine receptor 2B.
The target is the same in data set [21]. The experiment in a line: Agonist activity at recombinant human 5HT2B receptor expressed in Flp-In-293 cells assessed as calcium flux at 10 uM by FLIPR assay relative to 5-HT. The format is functional, cell-based.
In data set [22] the test system is Mus musculus. In words: Cataleptic activity in ip dosed C57BL/6J mouse measured after 60 mins. It counts as organism-based. Conditions: in vivo, 1 h. In short, it runs like this:
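Male C57BL/6J mice, n = 8–10/treatment/time-point, front paws placed on a 2.5 mm horizontal bar with rear paws on the bench, tested at baseline and then injected with vehicle, haloperidol (0.01–10 mg/kg) or test agent (0.01–30 mg/kg). Separate groups were scored at 60 min as time until paw removal, with a 60 s cut-off.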

As to `COc1ccc(Cl)c(Cl)c1C1CC1CN` (single isomer, unassigned; (-)), the results for the Emax in [1], in data set [2] and in data set [5] were 104%, 53% and 88%, respectively. In addition, the Ratio EC50 in data set [3] was 31; in data set [4] it was 40.
Take `C=CCOc1cc(F)c(F)cc1C1CC1CN` (single isomer, unassigned; (+)): the result in data set [6], in [8], in [11], in data set [13], in [15] and in data set [16] was Active. Further, the result in data set [17] was Active. Further, the result in [7], in data set [9], in data set [12] and in [14] was inactive. In addition, the Activity entry in [10] is “Dose-dependent effect”.
`COc1ccc(F)c(F)c1C1CC1CN` (single isomer, unassigned; (+)) [listing 1 of 2 here]: the results for the Emax in data set [1], in data set [2] and in data set [5] were 108%, 64% and 79%, respectively.
`COc1ccc(F)c(F)c1C1CC1CN` (stereo in doubt; (-)-20b): the Emax in [1] is 108%; in data set [2], 62%; in [5], 72%.
Regarding `COc1ccc(Cl)c(F)c1C1CC1CN` (single isomer, unassigned; (+)) [listing 1 of 2 here], the EC50 in [18] (read-out: EC50) turned out to be 13 nM; in data set [19], 212 nM; in data set [20], 354 nM.
Consider `COc1cc(Cl)c(Cl)cc1C1CC1CN` (single isomer, unassigned; (+)), for which the maximum response (Emax) amounted to 95% in data set [1] and 85% in [5].
Take `COc1ccc(F)c(F)c1C1CC1CN` (single isomer, unassigned; (+)) [listing 2 of 2 here]: the values for the EC50 in [18] (read-out: EC50), in data set [19] and in data set [20] were 9.5 nM, 437 nM and 209 nM, respectively.
Regarding `C=CCOc1ccc(F)c(Cl)c1C1CC1CN` (single isomer, unassigned; (+)), in [18] (read-out: pEC50 (converted)), the EC50 was 97.7 nM.
Take `C=CCOc1ccc(F)c(Cl)c1C1CC1CN` (single isomer, unassigned; (-)): the EC50 in [18] (read-out: EC50) was 104 nM.
For the compound `COc1ccc(F)c(Cl)c1C1CC1CN` (stereo in doubt; (+)-20g), the Emax in [1] is 89%; in data set [5], 77%.
For the compound `COc1cc(F)c(Cl)cc1C1CC1CN` (single isomer, unassigned; (+)) [listing 1 of 2 here], the results for the Emax in data set [1], in data set [2] and in data set [5] were 97%, 59% and 93%, respectively.
Regarding `COc1cc(F)c(Cl)cc1C1CC1CN` (stereo in doubt; (-)-20c) [listing 1 of 2 here], the EC50 in data set [18] (read-out: EC50) is 16 nM; in data set [19], 235 nM; in data set [20], 329 nM.
In turn, `C=CCOc1cc(F)c(Cl)cc1C1CC1CN` (single isomer, unassigned; (+)) came in with an EC50 in data set [20] of 1000 nM.
Regarding `C=CCOc1cc(F)c(F)cc1C1CC1CN` (single isomer, unassigned; (-)), the maximal response (Emax) in data set [21] was less than 15%.
For the compound `COc1ccc(Cl)c(F)c1C1CC1CN` (single isomer, unassigned; (-)), the maximal response (Emax) in data set [1] was found to be 93%; in data set [2], 64%; in [5], 86%.
On to `COc1ccc(Cl)c(Cl)c1C1CC1CN` (stereo in doubt; (+)-20f), for which the Emax in [1] stood at 98%; in data set [2], 26%; in data set [5] it was 78%.
With `O=C(CCCN1CCC(O)(c2ccc(Cl)cc2)CC1)c1ccc(F)cc1` [HALOPERIDOL], in data set [22], the Activity result was “Dose-dependent effect”.
Regarding `COc1cc(Cl)c(Cl)cc1C1CC1CN` (stereo in doubt; (-)-20e), the Emax was 89% in data set [1] and 75% in data set [5].
`COc1cc(F)c(F)cc1C1CC1CN` (single isomer, unassigned; (-)) showed an EC50 in data set [19] of 511 nM.
Turning to `COc1cc(F)c(Cl)cc1C1CC1CN` (stereo in doubt; (-)-20c) [listing 2 of 2 here], the Emax in data set [1] turned out to be 98%; in [2], 44%; in data set [5], 88%.
For `COc1ccc(Cl)c(F)c1C1CC1CN` (single isomer, unassigned; (+)) [listing 2 of 2 here], the maximal effect (Emax) in data set [1] came to 92%; in [2] it was 52%; in data set [5], 85%.
In the case of `COc1cc(F)c(Cl)cc1C1CC1CN` (single isomer, unassigned; (+)) [listing 2 of 2 here], the EC50 was 7.6 nM in data set [18] (read-out: EC50), 7.76 nM in [18] (read-out: pEC50 (converted)), 81 nM in data set [19] and 25 nM in [20].

These data come from ChEMBL document CHEMBL3769385 (J Med Chem, 2016).
